The text below walks through data of ChEMBL document CHEMBL1240449, “Tricyclononene carboxamide derivatives as novel anti-HIV-1 agents” (Eur J Med Chem, 2010).

For data set [1], the system named is Human immunodeficiency virus 1. The experiment in a line: Antiviral activity against R5 tropic HIV1 BaL infected in human CEMx174 5.25M7 cells after 3 days by luciferase assay. As to conditions: Human immunodeficiency virus 1, BaL, CEMx174 5.25M7, 72 h. The class given is functional, organism-based. The essentials:
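Compound at graded concentrations, in triplicate, preincubated with an equal volume of HIV-1 Bal (MOI 0.01) at 37 °C for 30 min. CEMx174 5.25M7 cells (5 × 10⁵/mL; CD4+, CXCR4+, CCR5+) were then added. After overnight culture the medium was replaced. On day 3 the cells were lysed and luciferase activity read. IC50 from percent inhibition by CalcuSyn.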

Data set [2] is described as follows: Cytotoxicity against human CEMx174 5.25M7 cells after 4 days by XTT assay. It is filed as cell-based. Summed up:
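Graded compound concentrations added to an equal volume of CEMx174 5.25M7 cells (5 × 10⁵/mL) and incubated 4 days at 37 °C. XTT (1 mg/mL) containing 0.02 mM PMS was added and absorbance read at 450 nm after 4 h. CC50 by CalcuSyn.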
In general terms: Formazan colour is commonly taken as a measure of viable cells.

Data set [3] is described as follows: Selectivity index, CC50 for human CEMx174 5.25M7 cells to IC50 for R5 tropic HIV1 BaL. It is filed as functional. The essentials: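 Ratio of CC50 (XTT, CEMx174 5.25M7 cells, 4 days) to IC50 (HIV-1 Bal luciferase infection assay, day 3) in the same cell line.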
A further data set deals with Protease (Human immunodeficiency virus 1, UniProt Q9YQ12). Briefly: Inhibition of HIV1 recombinant protease. The essentials: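 Recombinant HIV-1 protease, purified, in 0.1 mol/L sodium acetate pH 5.0 with 0.9 mol/L NaCl, 1 mmol/L DTT, 1 mmol/L EDTA and a fluorescent peptide substrate. Graded compound concentrations were preincubated in this buffer for 20 min at 37 °C, then enzyme was added to start the reaction. Percent inhibition and IC50 were calculated.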

The target in data set [4] is Human immunodeficiency virus type 1 reverse transcriptase (Human immunodeficiency virus 1, UniProt Q72547). Briefly: Inhibition of HIV1 reverse transcriptase after 1 hr by ELISA. In general terms: ELISA stands for enzyme-linked immunosorbent assay.
The target of data set [5] is Human immunodeficiency virus type 1 integrase (Human immunodeficiency virus 1, UniProt Q7ZJM1). Briefly: Inhibition of HIV1 integrase after 1 hr. Summed up: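 Integrase (F185K/C280S IN1-288, expressed in E. coli) assayed in wells coated with a donor DNA duplex substrate. Final read-out by alkaline phosphatase at 405 nm, after PBS-Tween washes and 1% BSA at 37 °C for 40 min. ABPS included as control. IC50 by CalcuSyn.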

Each structure is given as a SMILES string. Bounds are passed on as bounds.

Sequence of Human immunodeficiency virus type 1 integrase (Q7ZJM1 whole entry): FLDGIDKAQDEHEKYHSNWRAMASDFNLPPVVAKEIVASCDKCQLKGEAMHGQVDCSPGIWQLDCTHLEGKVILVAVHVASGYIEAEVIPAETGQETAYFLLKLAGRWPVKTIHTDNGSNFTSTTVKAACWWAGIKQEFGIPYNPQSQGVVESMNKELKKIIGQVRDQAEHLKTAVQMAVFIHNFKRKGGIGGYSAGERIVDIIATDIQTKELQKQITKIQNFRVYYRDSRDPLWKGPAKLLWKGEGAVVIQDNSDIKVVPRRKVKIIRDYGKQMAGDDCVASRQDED
Sequence of Protease (Q9YQ12 whole entry): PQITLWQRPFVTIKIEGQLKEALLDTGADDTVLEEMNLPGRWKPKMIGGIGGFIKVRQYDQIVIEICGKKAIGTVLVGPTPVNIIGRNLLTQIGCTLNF

Take `O=C(NN1C(=O)[C@@H]2C3C=CC(C4CC43)[C@@H]2C1=O)c1ccc(CN2CCN(c3ccncc3)C2=O)cc1` (stereo partly drawn): the IC50 in data set [1] (read-out: IC50) was more than 165 µM. The CC50 at 96 h in data set [2] was more than 165 µM.
Consider `O=C(NN1C(=O)[C@@H]2C3C=CC(C4CC43)[C@@H]2C1=O)c1ccc(Cn2cnc3ccccc32)cc1` (stereo partly drawn), for which the IC50 is 0.41 µM in data set [1] (read-out: IC50); 0.41 µM in data set [1] (read-out: pIC50 (converted)); more than 114 µM on Protease; more than 457 µM in data set [4]; more than 228 µM in data set [5]. Moreover, in data set [2], the CC50 at 96 h worked out at 120 µM. The “Selectivity Index” value in data set [3] is reported as 291.68.
In the case of `Cc1nc2ccccc2n1Cc1ccc(C(=O)NN2C(=O)[C@@H]3C4C=CC(C5CC54)[C@@H]3C2=O)cc1` (stereo partly drawn), the IC50 in data set [1] (read-out: IC50) and in data set [1] (read-out: pIC50 (converted)) was 1.68 µM throughout. Also, the cytotoxic concentration (CC50) at 96 h in data set [2] was determined as 1.02 µM. In data set [3], the “Selectivity Index” value is listed as 0.61.
With `O=C(NN1C(=O)[C@@H]2C3C=CC(C4CC43)[C@@H]2C1=O)c1ccc(COc2ccc(F)cc2)cc1` (stereo partly drawn), the IC50 in data set [1] (read-out: IC50) is 31.4 µM; in data set [1] (read-out: pIC50 (converted)), 31.5 µM. The compound also registered a CC50 at 96 h in data set [2] of 29.7 µM. For the same compound, the “Selectivity Index” value in data set [3] was 0.94.
Taken in the same sequence, the figures for `Cc1ccc(C)n1-c1ccc(C(=O)NN2C(=O)C3C4C=CC(C5CC45)C3C2=O)cc1` (stereo not drawn) were 7.8 µM, 7.8 µM, 3.54 µM and 0.45.
`Cc1nnc(C(C)C)n1-c1ccc(C(=O)NN2C(=O)C3C4C=CC(C5CC45)C3C2=O)cc1` (stereo not drawn): the IC50 in data set [1] (read-out: IC50) is more than 185 µM. This compound also came in with a CC50 at 96 h in data set [2] of more than 185 µM.
As to `Cc1cccc(C)c1C(=O)N1CCC(C(=O)NN2C(=O)C3C4C=CC(C5CC45)C3C2=O)CC1` (stereo not drawn), the IC50 in data set [1] (read-out: IC50) was more than 118 µM. This compound had a CC50 at 96 h in data set [2] of more than 118 µM.
For `O=C(N[C@H](C(=O)NN1C(=O)C2C3C=CC(C4CC34)C2C1=O)c1ccccc1)c1ccccc1` (stereo partly drawn), the IC50 in data set [1] (read-out: IC50) and in data set [1] (read-out: pIC50 (converted)) was 155 µM in each case. In data set [2], this compound yielded a CC50 at 96 h of more than 181 µM. In data set [3], the “Selectivity Index” value was more than 1.17.
Turning to `O=C(N[C@@H](Cc1ccccc1)C(=O)NN1C(=O)C2C3C=CC(C4CC34)C2C1=O)c1ccccc1` (stereo partly drawn), the IC50 is 89.4 µM in data set [1] (read-out: IC50) and 89.3 µM in data set [1] (read-out: pIC50 (converted)).
Regarding `CN(CCCN1C(=O)C2C3C=CC(C4CC34)C2C1=O)Cc1ccccc1` (stereo not drawn), the IC50 in data set [1] (read-out: IC50) and in data set [1] (read-out: pIC50 (converted)) was 30.4 µM each time. The compound further came in with a CC50 at 96 h in data set [2] of 84 µM. In data set [3], the “Selectivity Index” value turned out to be 2.76.
As for `O=C(Nc1ccccc1)c1ccc(CN2C(=O)C3C4C=CC(C5CC45)C3C2=O)cc1` (stereo not drawn), the IC50 in data set [1] (read-out: IC50) and in data set [1] (read-out: pIC50 (converted)) was 5.7 µM throughout. In data set [2], the midpoint of cytotoxicity, the CC50 at 96 h, lay at 44 µM. Moreover, in data set [3], the “Selectivity Index” value is reported as 7.72.
`O=C1C2C3C=CC(C4CC34)C2C(=O)N1CCC(=O)n1cnc2ccccc21` (stereo not drawn): the IC50 in data set [1] (read-out: IC50) is more than 221 µM. Moreover, the CC50 at 96 h in data set [2] is more than 221 µM.
With `CN1CCN(Cc2ccc(C(=O)NN3C(=O)[C@@H]4C5C=CC(C6CC65)[C@@H]4C3=O)cc2)CC1` (stereo partly drawn), the IC50 in data set [1] (read-out: IC50) and in data set [1] (read-out: pIC50 (converted)) was 82.8 µM each time.
As for `O=C(NN1C(=O)[C@@H]2C3C=CC(C4CC43)[C@@H]2C1=O)c1ccc(CNc2cccc(Cl)c2)cc1` (stereo partly drawn), the IC50 in data set [1] (read-out: IC50) is 13.3 µM; in data set [1] (read-out: pIC50 (converted)) it was 13.2 µM. In data set [2], this compound returned a CC50 at 96 h of 27.8 µM. Besides, in data set [3], the “Selectivity Index” value is listed as 2.01.
`CC(C)CN(Cc1ccc(C(=O)NN2C(=O)[C@@H]3C4C=CC(C5CC54)[C@@H]3C2=O)cc1)c1ccccc1` (stereo partly drawn): the IC50 in data set [1] (read-out: IC50) and in data set [1] (read-out: pIC50 (converted)) was 13.2 µM in each case. In addition, the CC50 at 96 h in data set [2] came to 32.7 µM. Moreover, the “Selectivity Index” value in data set [3] is reported as 2.48.
For the compound `CCN(Cc1ccc(C(=O)NN2C(=O)[C@@H]3C4C=CC(C5CC54)[C@@H]3C2=O)cc1)c1ccccc1` (stereo partly drawn), the IC50 was 57.2 µM in data set [1] (read-out: IC50) and 57.1 µM in data set [1] (read-out: pIC50 (converted)). For the same compound, the midpoint of cytotoxicity in data set [2], the CC50 at 96 h, lay at 57 µM. Besides, the “Selectivity Index” value in data set [3] is 1.
Consider `O=C(NN1C(=O)[C@@H]2C3C=CC(C4CC43)[C@@H]2C1=O)c1ccc(CN(Cc2ccccc2)c2ccccc2)cc1` (stereo partly drawn), for which the IC50 in data set [1] (read-out: IC50) and in data set [1] (read-out: pIC50 (converted)) was 17.1 µM in each case. The midpoint of cytotoxicity in data set [2], the CC50 at 96 h, lay at 25.5 µM. Also, the “Selectivity Index” value in data set [3] is listed as 1.51.
`Cc1ccc(-c2ccc3c(c2)C=C(C(=O)Nc2ccc(C[N+](C)(C)C4CCOCC4)cc2)CCC3)cc1.[Cl-]`: the IC50 in data set [1] (read-out: IC50) was 0.05 µM. Moreover, the CC50 at 96 h in data set [2] is 7.88 µM. For the same compound, in data set [3], the “Selectivity Index” value was found to be 157.6.
As for `O=C(NN1C(=O)[C@@H]2[C@@H]3C=C[C@@H]([C@H]4C[C@@H]34)[C@@H]2C1=O)c1ccc(C(F)(F)F)cc1` [TECOVIRIMAT], the IC50 in data set [1] (read-out: IC50) is more than 200 µM.

A word on the CC50: it is the concentration at which the toxic effect on the cells reaches its halfway point. The low end stands for harm at low concentration, the high end for better tolerance by the cells.
